From ChEMBL document CHEMBL3272012, “5-(Tetradecyloxy)-2-furancarboxylic acid and related hypolipidemic fatty acid-like alkyloxyarylcarboxylic acids” (J Med Chem, 1977)
Each block holds one compound with its values, some of them ahead of it.

Experiments:
[1] = tested on: Rattus norvegicus; test: Hypolipidemic activity in Wistar rat assessed as reduction in plasma triglyceride level at 640 umol/kg/day administered through diet for 10 days; assay type: functional; details: 240 h
[2] = tested on: Rattus norvegicus; test: Hypolipidemic activity in Wistar rat assessed as reduction in plasma cholesterol level at 640 umol/kg/day administered through diet for 10 days; assay type: functional; details: 240 h
Outline: (§1)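 Young male Wistar rats (initial weight 170-190 g), groups of six, fed compound mixed into Purina Lab Chow ad libitum for 4 or 10 days; daily dose calculated from food consumption and body weight. Bled by cardiac puncture; plasma cholesterol and triglycerides by automated procedures; percent reduction versus simultaneous untreated controls, Student's t test.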

[3] = tested on: Rattus norvegicus; test: Increase in cholesterol level in Wistar rat liver at 640 umol/kg/day administered through diet for 10 days; assay type: ADME, organism-based; details: in vivo, po, 240 h
[4] = tested on: Rattus norvegicus; test: Increase in liver weight in Wistar rat at 640 umol/kg/day administered through diet for 10 days; assay type: ADME, organism-based; details: in vivo, po, 240 h
[5] = tested on: Rattus norvegicus; test: Hypolipidemic activity in Wistar rat assessed as reduction in plasma triglyceride level at 401 umol/kg/day administered through diet for 4 days; assay type: functional; details: 96 h; outline: as §1
[6] = tested on: Rattus norvegicus; test: Hypolipidemic activity in Wistar rat assessed as reduction in plasma cholesterol level at 401 umol/kg/day administered through diet for 4 days; assay type: functional; details: 96 h
Outline: (§2)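 Young male Wistar rats, 170-190 g at start, in groups of six, given compound mixed into Purina Lab Chow ad libitum for 4 or 10 days as stated. Daily dose was calculated from food consumption and body weight. Plasma was taken by cardiac puncture at the end and cholesterol measured by automated procedure. Results are % reduction versus a concurrent untreated control group, with Student's t test.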

[7] = tested on: Rattus norvegicus; test: Increase in liver weight in Wistar rat at 401 umol/kg/day administered through diet for 4 days; assay type: ADME, organism-based; details: in vivo, po, 96 h
Outline: (§3)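 Male Wistar rats (170-190 g initial), groups of six, dosed via diet ad libitum for 4 or 10 days, daily dose from food consumption. Liver wet weight measured, expressed as g/100 g final body weight, compared with untreated controls run simultaneously.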

[8] = tested on: Rattus norvegicus; test: Increase in cholesterol level in Wistar rat liver at 401 umol/kg/day administered through diet for 4 days; assay type: ADME, organism-based; details: in vivo, po, 96 h
[9] = tested on: Rattus norvegicus; test: Hypolipidemic activity in Wistar rat assessed as reduction in plasma triglyceride level at 459 umol/kg/day administered through diet for 10 days; assay type: functional; details: 240 h
[10] = tested on: Rattus norvegicus; test: Hypolipidemic activity in Wistar rat assessed as reduction in plasma cholesterol level at 459 umol/kg/day administered through diet for 10 days; assay type: functional; details: 240 h
Outline: (§4)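 Young male Wistar rats, 170-190 g initial weight, groups of six, given compound mixed thoroughly into Purina Lab Chow ad libitum for 4 or 10 days as stated. Daily dose calculated from food consumption and body weight. Bled by cardiac puncture at end of treatment; plasma cholesterol measured by automated procedure. Expressed as percent reduction versus simultaneous untreated control group; Student's t test.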

[11] = tested on: Rattus norvegicus; test: Increase in liver weight in Wistar rat at 459 umol/kg/day administered through diet for 10 days; assay type: ADME, organism-based; details: in vivo, po, 240 h
[12] = tested on: Rattus norvegicus; test: Increase in cholesterol level in Wistar rat liver at 459 umol/kg/day administered through diet for 10 days; assay type: ADME, organism-based; details: in vivo, po, 240 h
[13] = tested on: Rattus norvegicus; test: Hypolipidemic activity in Wistar rat assessed as reduction in plasma triglyceride level at 477 umol/kg/day administered through diet for 4 days; assay type: functional; details: 96 h
[14] = tested on: Rattus norvegicus; test: Hypolipidemic activity in Wistar rat assessed as reduction in plasma cholesterol level at 477 umol/kg/day administered through diet for 4 days; assay type: functional; details: 96 h; outline: as §4
[15] = tested on: Rattus norvegicus; test: Increase in liver weight in Wistar rat at 477 umol/kg/day administered through diet for 4 days; assay type: ADME, organism-based; details: in vivo, po, 96 h
[16] = tested on: Rattus norvegicus; test: Increase in cholesterol level in Wistar rat liver at 477 umol/kg/day administered through diet for 4 days; assay type: ADME, organism-based; details: in vivo, po, 96 h
[17] = tested on: Rattus norvegicus; test: Hypolipidemic activity in Wistar rat assessed as reduction in plasma triglyceride level at 425 umol/kg/day administered through diet for 10 days; assay type: functional; details: 240 h
[18] = tested on: Rattus norvegicus; test: Hypolipidemic activity in Wistar rat assessed as reduction in plasma cholesterol level at 425 umol/kg/day administered through diet for 10 days; assay type: functional; details: 240 h; outline: as §4
[19] = tested on: Rattus norvegicus; test: Increase in cholesterol level in Wistar rat liver at 425 umol/kg/day administered through diet for 10 days; assay type: ADME, organism-based; details: in vivo, po, 240 h
[20] = tested on: Rattus norvegicus; test: Increase in liver weight in Wistar rat at 425 umol/kg/day administered through diet for 10 days; assay type: ADME, organism-based; details: in vivo, po, 240 h
[21] = tested on: Rattus norvegicus; test: Hypolipidemic activity in Wistar rat assessed as reduction in plasma triglyceride level at 446 umol/kg/day administered through diet for 4 days; assay type: functional; details: 96 h
[22] = tested on: Rattus norvegicus; test: Hypolipidemic activity in Wistar rat assessed as reduction in plasma cholesterol level at 446 umol/kg/day administered through diet for 4 days; assay type: functional; details: 96 h; outline: as §4
[23] = tested on: Rattus norvegicus; test: Increase in cholesterol level in Wistar rat liver at 446 umol/kg/day administered through diet for 4 days; assay type: ADME, organism-based; details: in vivo, po, 96 h
[24] = tested on: Rattus norvegicus; test: Increase in liver weight in Wistar rat at 446 umol/kg/day administered through diet for 4 days; assay type: ADME, organism-based; details: in vivo, po, 96 h
[25] = tested on: Rattus norvegicus; test: Hypolipidemic activity in Wistar rat assessed as reduction in plasma triglyceride level at 415 umol/kg/day administered through diet for 4 days; assay type: functional; details: 96 h; outline: as §1
[26] = tested on: Rattus norvegicus; test: Hypolipidemic activity in Wistar rat assessed as reduction in plasma cholesterol level at 415 umol/kg/day administered through diet for 4 days; assay type: functional; details: 96 h; outline: as §2
[27] = tested on: Rattus norvegicus; test: Increase in cholesterol level in Wistar rat liver at 415 umol/kg/day administered through diet for 4 days; assay type: ADME, organism-based; details: in vivo, po, 96 h
[28] = tested on: Rattus norvegicus; test: Increase in liver weight in Wistar rat at 415 umol/kg/day administered through diet for 4 days; assay type: ADME, organism-based; details: in vivo, po, 96 h; outline: as §3
[29] = tested on: Rattus norvegicus; test: Hypolipidemic activity in Wistar rat assessed as reduction in plasma triglyceride level at 339 umol/kg/day administered through diet for 4 days; assay type: functional; details: 96 h
Outline: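 Young male Wistar rats (170-190 g initial weight), groups of six, were fed compound mixed into lab chow ad libitum for 4 or 10 days alongside an untreated control group. Daily dose was calculated from food consumption and body weight. Rats were bled by cardiac puncture, and plasma triglyceride was measured by automated procedure. Results are expressed as percent reduction from simultaneous controls, with Student's t test.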

[30] = tested on: Rattus norvegicus; test: Hypolipidemic activity in Wistar rat assessed as reduction in plasma cholesterol level at 339 umol/kg/day administered through diet for 4 days; assay type: functional; details: 96 h; outline: as §2
[31] = tested on: Rattus norvegicus; test: Increase in liver weight in Wistar rat at 339 umol/kg/day administered through diet for 4 days; assay type: ADME, organism-based; details: in vivo, po, 96 h
[32] = tested on: Rattus norvegicus; test: Increase in cholesterol level in Wistar rat liver at 339 umol/kg/day administered through diet for 4 days; assay type: ADME, organism-based; details: in vivo, po, 96 h

SMILES: CCCCCCCCCCc1ccc(C(=O)O)cc1
inhibition in vivo at 640 µmol/kg [1]: 63%
inhibition in vivo at 640 µmol/kg [2]: 32%
Activity [3]: 43%
Activity [4]: 18%

SMILES: CCCCCCCCCCCCCCOc1ccc(CO)cc1
inhibition in vivo at 477 µmol/kg [13]: 41%
inhibition in vivo at 477 µmol/kg [14]: 35%
Activity [15]: 17%
Activity [16]: 33%

SMILES: CCCCCCCCCCCCCCCc1ccc(C(=O)O)cc1
inhibition in vivo at 415 µmol/kg [25]: 58%
inhibition in vivo at 415 µmol/kg [26]: 27%
Activity [27]: 13%
Activity [28]: 4%

SMILES: CCCCCCCCCCCCCCCCOc1ccc(C(=O)CC(=O)OC)cc1
inhibition in vivo at 339 µmol/kg [29]: 57%
inhibition in vivo at 339 µmol/kg [30]: 32%
Activity [31]: 18%
Activity [32]: 2%

Further lines, with some results ahead:

Activity [7]: 17%
Activity [8]: 15%
SMILES: CCCCCCCCCCCCCCOc1ccc(CCC(=O)OC)cc1
inhibition in vivo at 401 µmol/kg [5]: 73%
inhibition in vivo at 401 µmol/kg [6]: 41%

Activity [11]: 0%
Activity [12]: 0%
SMILES: CCCCCCCCCCCCCCOc1ccc(C(N)=O)cc1
inhibition in vivo at 459 µmol/kg [9]: 0%
inhibition in vivo at 459 µmol/kg [10]: 3%

Activity [19]: 0%
Activity [20]: 10%
SMILES: CCCCCCCCCCCCCCCCCCCc1ccc(C(=O)O)cc1
inhibition in vivo at 425 µmol/kg [17]: 2%
inhibition in vivo at 425 µmol/kg [18]: 8%

Activity [23]: 0%
Activity [24]: 4%
SMILES: CCCCCCCCCCCCCCOc1ccc(OCC(=O)OC)cc1
inhibition in vivo at 446 µmol/kg [21]: 0%
inhibition in vivo at 446 µmol/kg [22]: 10%
